Test results published in publication PMC6701634 (Cell, 2018).

Legend:
[1] = tested on: primary leukemic BM cells isolated from MLL-AF9-induced AML mice; assay: Ex vivo apoptosis; assay type: cell-based, mouse; conditions: 18 hr, Annexin V-positive cells
Outline: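 Leukemic mice (>80% GFP+ in PB); BM flushed from femur and tibia, erythrocytes lysed, cells strained. Cells cultured in StemPro-34 with 10 ng/ml IL3, IL6, TPO and SCF, 1.5*10^5 cells per well. Treated 16–18 hr, 5% CO2, with DMSO stocks diluted 1:1000; DMSO-only control. Stained with Annexin V-PE and 7AAD; flow read-out of GFP and PE. Triplicates, mean ± SD.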

normal C57BL/6 mice = assay: 7-day daily treatment for maximal tolerated dose; assay type: in vivo, mouse; conditions: 7 days
CDK9 = CDK9 (Homo sapiens, UniProt P50750); assay: KINOMEscan binding to transcriptional kinases; conditions: for CDK9 Kd (direct binding affinity): Figure 4D
Chain of CDK9 (P50750 whole entry): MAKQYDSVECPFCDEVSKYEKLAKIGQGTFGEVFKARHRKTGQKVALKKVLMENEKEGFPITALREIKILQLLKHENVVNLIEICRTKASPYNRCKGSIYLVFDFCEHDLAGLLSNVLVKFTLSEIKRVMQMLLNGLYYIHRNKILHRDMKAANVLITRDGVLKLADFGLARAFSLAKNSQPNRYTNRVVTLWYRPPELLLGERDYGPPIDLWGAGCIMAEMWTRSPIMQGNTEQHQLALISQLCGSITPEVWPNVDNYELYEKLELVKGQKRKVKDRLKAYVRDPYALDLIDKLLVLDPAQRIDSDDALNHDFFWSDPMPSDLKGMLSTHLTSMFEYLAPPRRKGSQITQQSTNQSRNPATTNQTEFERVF

CKIα [2] = target: CKIα (Homo sapiens, UniProt P48729); assay: KINOMEscan binding assay; conditions: Figure 1C
Chain of CKIα (Homo sapiens, UniProt P48729) (P48729 whole entry): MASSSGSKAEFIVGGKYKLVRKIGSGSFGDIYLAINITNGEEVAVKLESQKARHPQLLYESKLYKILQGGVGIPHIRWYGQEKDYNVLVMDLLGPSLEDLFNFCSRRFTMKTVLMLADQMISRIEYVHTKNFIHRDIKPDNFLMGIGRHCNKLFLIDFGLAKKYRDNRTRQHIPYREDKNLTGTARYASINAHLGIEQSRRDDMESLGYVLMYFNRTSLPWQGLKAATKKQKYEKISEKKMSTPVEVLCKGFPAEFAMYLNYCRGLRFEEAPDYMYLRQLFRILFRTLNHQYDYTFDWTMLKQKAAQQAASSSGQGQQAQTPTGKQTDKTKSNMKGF

CDK7 = CDK7 (Homo sapiens, UniProt P50613); assay: KINOMEscan binding to transcriptional kinases; conditions: for CDK7 Kd (direct binding affinity): Figure 4D
Chain of CDK7 (P50613 whole entry): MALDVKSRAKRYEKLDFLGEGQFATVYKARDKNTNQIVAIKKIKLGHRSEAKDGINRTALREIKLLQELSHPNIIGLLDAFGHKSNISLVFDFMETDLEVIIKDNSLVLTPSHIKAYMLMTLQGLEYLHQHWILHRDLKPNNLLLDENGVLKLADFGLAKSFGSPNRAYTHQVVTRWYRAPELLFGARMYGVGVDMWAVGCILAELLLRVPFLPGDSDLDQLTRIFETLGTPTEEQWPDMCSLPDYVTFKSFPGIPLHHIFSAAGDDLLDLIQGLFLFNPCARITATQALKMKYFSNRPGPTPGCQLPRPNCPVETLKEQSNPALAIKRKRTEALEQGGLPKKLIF

p53 in RKO cells = assay: Western blot of RKO cells treated with A-series inhibitors; assay type: cell-based, human; conditions: 18 hr
Outline: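 RKO cells grown in DMEM with 10% serum. Treated 18 hr with test compounds at several concentrations or DMSO. Lysates immunoblotted.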

CKIδ = CKIδ (Homo sapiens, UniProt P48730); assay: KINOMEscan binding assay; conditions: Figure 1C
Chain of CKIδ (P48730 whole entry): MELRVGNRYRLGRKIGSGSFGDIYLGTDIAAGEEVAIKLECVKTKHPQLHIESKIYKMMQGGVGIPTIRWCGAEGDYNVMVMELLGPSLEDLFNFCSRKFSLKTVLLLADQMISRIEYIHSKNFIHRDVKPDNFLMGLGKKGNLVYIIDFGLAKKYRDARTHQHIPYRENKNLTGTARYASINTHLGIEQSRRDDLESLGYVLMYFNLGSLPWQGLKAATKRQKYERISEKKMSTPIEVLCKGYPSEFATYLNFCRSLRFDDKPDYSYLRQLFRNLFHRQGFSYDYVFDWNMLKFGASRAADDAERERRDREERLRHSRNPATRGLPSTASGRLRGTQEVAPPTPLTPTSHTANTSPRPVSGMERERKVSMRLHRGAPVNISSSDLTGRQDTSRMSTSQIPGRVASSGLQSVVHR

CKIε = CKIε (Homo sapiens, UniProt P49674); assay: KINOMEscan binding assay; conditions: Figure 1C
Chain of CKIε (P49674 whole entry): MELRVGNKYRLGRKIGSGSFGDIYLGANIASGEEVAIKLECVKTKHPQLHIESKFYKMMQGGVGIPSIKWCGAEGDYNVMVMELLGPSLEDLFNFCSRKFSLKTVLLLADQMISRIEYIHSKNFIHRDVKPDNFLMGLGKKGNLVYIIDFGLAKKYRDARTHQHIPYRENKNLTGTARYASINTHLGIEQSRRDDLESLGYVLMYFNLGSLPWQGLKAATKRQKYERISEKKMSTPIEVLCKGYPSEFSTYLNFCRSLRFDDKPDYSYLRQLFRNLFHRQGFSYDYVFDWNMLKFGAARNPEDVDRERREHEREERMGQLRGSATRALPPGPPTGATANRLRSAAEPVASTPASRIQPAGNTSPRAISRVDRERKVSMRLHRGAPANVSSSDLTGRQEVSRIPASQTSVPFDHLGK

GSK3α/β = assay: KINOMEscan binding assay; conditions: Figure 1C
[3] = tested on: primary human leukemia cells from 5 individual patients; assay: Ex vivo killing of primary human leukemia cells; assay type: cell-based; conditions: 18–20 hr; for leukemia cell apoptosis: comparable inhibitor concentrations
Outline: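 BM mononuclear cells from newly diagnosed, untreated AML patients, isolated by Ficoll after BM biopsy. Used fresh or frozen; frozen cells thawed straight into IMDM with 50% FBS plus DNaseI. Viability stained with Annexin V and 7AAD after blocking with 20% human serum.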

[4] = tested on: cKit^HiCD11b^Low progenitors from Tet2^−/−;Flt3^ITD mice; assay: Ex vivo apoptotic killing of Tet2−/−; assay type: cell-based, mouse; conditions: 16 hr after treatment
[5] = tested on: heavy burden MLL-AF9 leukemic mice; assay: Acute in vivo anti-leukemic effect, single oral dose; design: species or system mouse
Outline: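 MLL-AF9-IRES-GFP retrovirus-transduced BM cells were passaged through sublethally irradiated (500 rad) mice. 50,000 GFP+ BM cells were then injected IV into irradiated (250 rad) C57BL/6 WT mice aged 8–12 weeks. Mice with >80% GFP+ cells in PB got a single oral dose (e.g. 10 or 20 mg/kg) or vehicle and were sacrificed at short time points (5–6 or 16 hr). Read-outs: […], absolute BM GFP+ blast counts, H&E sections and blood smears; mean ± SD, N ≥ 3.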

[6] = tested on: Pol II CTD phosphorylation at Ser2 and Ser5; assay: Western blot of Pol II CTD phosphorylation, MV4–11 cells; assay type: cell-based; conditions: MV4–11 human AML cells
CDK13 = CDK13 (Homo sapiens, UniProt Q14004); assay: KINOMEscan binding to transcriptional kinases; conditions: Figure S4B
Chain of CDK13 (Q14004 whole entry): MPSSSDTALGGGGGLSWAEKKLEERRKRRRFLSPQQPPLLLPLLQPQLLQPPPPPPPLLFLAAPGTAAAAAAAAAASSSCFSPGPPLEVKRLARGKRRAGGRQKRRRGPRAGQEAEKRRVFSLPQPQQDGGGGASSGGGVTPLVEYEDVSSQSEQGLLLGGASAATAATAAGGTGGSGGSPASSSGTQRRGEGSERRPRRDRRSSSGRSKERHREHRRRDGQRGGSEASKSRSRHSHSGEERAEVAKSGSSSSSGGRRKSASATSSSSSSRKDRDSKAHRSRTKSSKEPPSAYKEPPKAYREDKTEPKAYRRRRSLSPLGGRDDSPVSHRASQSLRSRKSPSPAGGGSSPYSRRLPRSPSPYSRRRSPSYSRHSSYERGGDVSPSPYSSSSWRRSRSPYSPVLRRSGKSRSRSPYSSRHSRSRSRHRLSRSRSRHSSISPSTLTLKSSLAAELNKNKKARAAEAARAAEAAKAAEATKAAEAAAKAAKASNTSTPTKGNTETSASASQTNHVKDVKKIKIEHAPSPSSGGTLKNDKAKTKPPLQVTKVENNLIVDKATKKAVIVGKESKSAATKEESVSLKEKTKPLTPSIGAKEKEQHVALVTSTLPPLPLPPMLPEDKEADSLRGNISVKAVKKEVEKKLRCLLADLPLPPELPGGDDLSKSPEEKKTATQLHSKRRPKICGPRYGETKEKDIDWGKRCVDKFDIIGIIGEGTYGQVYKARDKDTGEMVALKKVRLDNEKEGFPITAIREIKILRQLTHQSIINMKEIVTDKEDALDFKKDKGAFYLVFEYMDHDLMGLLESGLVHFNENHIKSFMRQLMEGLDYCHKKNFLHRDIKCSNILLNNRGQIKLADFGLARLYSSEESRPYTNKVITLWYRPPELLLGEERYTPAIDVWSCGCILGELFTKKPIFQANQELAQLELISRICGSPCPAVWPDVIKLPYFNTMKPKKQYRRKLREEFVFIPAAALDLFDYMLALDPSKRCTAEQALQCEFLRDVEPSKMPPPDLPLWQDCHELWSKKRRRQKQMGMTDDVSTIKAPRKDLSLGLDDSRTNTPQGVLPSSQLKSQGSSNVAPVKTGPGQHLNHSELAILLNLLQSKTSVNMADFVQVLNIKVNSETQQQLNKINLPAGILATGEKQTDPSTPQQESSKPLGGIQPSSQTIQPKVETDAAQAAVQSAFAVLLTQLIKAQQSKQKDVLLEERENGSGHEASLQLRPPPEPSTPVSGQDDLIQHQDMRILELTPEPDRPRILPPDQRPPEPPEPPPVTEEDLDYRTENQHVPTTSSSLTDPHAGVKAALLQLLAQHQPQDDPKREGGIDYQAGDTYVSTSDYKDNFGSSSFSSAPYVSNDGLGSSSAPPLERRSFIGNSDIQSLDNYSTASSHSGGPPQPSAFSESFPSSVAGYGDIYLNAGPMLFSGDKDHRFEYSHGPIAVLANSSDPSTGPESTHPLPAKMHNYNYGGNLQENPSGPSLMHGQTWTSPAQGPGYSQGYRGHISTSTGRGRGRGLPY

CDK11a = CDK11a (Homo sapiens, UniProt Q9UQ88); assay: KINOMEscan binding to transcriptional kinases; conditions: Figure S4B
Chain of CDK11a (Q9UQ88 whole entry): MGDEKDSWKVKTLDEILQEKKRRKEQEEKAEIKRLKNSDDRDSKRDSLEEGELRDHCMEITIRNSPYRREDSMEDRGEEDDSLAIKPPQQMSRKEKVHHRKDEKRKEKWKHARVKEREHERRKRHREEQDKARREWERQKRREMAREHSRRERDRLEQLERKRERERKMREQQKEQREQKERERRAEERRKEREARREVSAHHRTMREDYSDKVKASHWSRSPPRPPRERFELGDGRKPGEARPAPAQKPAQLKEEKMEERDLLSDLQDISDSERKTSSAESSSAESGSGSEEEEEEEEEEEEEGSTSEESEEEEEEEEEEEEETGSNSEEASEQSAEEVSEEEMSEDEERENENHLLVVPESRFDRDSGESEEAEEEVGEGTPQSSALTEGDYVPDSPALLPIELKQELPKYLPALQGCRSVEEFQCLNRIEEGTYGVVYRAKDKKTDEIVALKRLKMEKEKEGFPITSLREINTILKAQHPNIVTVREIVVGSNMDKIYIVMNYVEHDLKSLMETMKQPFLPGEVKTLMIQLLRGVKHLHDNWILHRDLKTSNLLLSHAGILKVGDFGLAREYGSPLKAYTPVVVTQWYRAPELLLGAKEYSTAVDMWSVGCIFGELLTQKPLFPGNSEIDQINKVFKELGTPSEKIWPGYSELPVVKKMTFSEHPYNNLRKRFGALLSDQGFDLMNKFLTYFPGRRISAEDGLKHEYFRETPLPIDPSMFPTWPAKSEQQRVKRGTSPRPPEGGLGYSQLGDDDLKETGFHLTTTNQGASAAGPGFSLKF

CDK19 = CDK19 (Homo sapiens, UniProt Q9BWU1); assay: KINOMEscan binding to transcriptional kinases; conditions: Figure S4B
Chain of CDK19 (Q9BWU1 whole entry): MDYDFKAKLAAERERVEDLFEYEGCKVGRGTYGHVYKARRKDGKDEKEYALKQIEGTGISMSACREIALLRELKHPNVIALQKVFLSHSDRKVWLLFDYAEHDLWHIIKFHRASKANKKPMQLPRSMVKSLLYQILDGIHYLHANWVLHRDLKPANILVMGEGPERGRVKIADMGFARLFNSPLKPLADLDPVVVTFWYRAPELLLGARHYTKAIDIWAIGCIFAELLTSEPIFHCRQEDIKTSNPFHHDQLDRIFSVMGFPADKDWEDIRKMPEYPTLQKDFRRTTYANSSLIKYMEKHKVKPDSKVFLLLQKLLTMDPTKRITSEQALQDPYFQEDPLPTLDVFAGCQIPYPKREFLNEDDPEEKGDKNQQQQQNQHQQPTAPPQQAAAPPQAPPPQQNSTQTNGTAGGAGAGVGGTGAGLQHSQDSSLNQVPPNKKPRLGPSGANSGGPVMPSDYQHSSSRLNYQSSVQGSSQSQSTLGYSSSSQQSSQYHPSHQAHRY

[7] = tested on: mouse splenic AML cells (MLL-AF9); assay: Rapid-hit ex vivo AML killing assay; assay type: cell-based; conditions: 5 mins exposure, washout, further incubation
Outline: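 Mouse AML cells were plated at 1.5 × 10^5 per 0.15 mL in StemPro-34 with IL3, IL6, TPO and SCF (10 ng/ml each) at 5% CO2. Test compound was added from DMSO stock diluted 1:1000, with DMSO alone as control. At the set times cells were spun, resuspended in drug-free medium and kept for 18 hr total. Cells were stained with Annexin V-PE/7AAD and read by flow for GFP and PE.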

CDK8 = CDK8 (Homo sapiens, UniProt P49336); assay: KINOMEscan binding to transcriptional kinases; conditions: Figure S4B
[8] = tested on: MYC, MDM2, AXIN2, CCND1 mRNA in MV4–11 cells; assay: qPCR mRNA analysis of MV4–11 cells; assay type: cell-based, human; conditions: 4 hr; A51 2μM, A86 2μM, BTX161 25μM
Outline: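 MV4–11 cells were treated for 4 hr with test compounds or DMSO, and transcripts were measured by qPCR. Three replicates (N = 3) were run, given as mean ± SD and compared by Student's t test.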

[9] = tested on: Pol II CTD phosphorylation at Ser2 and Ser5; assay: Western blot of Pol II CTD phosphorylation, primary mouse AML cells; assay type: cell-based; conditions: ex vivo 6 hr
Outline: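 Primary spleen cells from MLL-AF9 AML mice treated ex vivo for 6 hr with test compounds at several concentrations or DMSO. DMSO stocks diluted 1:1000 into medium. Immunoblot with PP2Ac as loading control.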

[10] = tested on: MV4–11 cells (DDR, p53, MDM2, MYC, MCL1); assay: Western blot of MV4–11 cells; assay type: cell-based, human; conditions: 6.5 hr
Outline: (§1)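 MV4–11 cells were exposed to test compounds at set concentrations or DMSO for 6.5 hr and analysed by western blot, with PP2Ac as loading control.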

Myc, Mdm2, Mcl1 mRNA = assay: qPCR analysis of mouse primary AML BM cells; assay type: cell-based; conditions: 1 μM, 4 hr ex vivo
Outline: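 Primary BM AML cells from MLL-AF9 mice treated ex vivo for 4 hr with 1 μM test compound or DMSO (stocks diluted 1:1000). Myc, Mdm2, Mcl1 and Axin2 transcripts measured by qPCR. N = 3, mean ± SD, Student's t test.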

CDK11b = CDK11b (Homo sapiens, UniProt P21127); assay: KINOMEscan binding to transcriptional kinases; conditions: Figure S4B
CKIα [11] = assay: Western blot of CKIα degradation in human AML cells; assay type: cell-based; conditions: MV4–11 cells, 6.5 hr
Outline: as §1

[12] = tested on: MV4–11 cells (pSer2/5 CTD, DDR, p53, MDM2, caspase 3); assay: Western blot of MV4–11 cells, single and combination treatment; assay type: cell-based, human; conditions: for DDR, p53, MDM2 and caspase 3 activation: MV4–11, single agent (BTX161 6 hr, iCDK9 4 hr, THZ1 4 hr)
Outline: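 MV4–11 cells treated at several concentrations, alone or combined: CKIα degrader for 6 hr, CDK9 inhibitor for 4 hr, CDK7 inhibitor for 4 hr. Lysates immunoblotted, with PP2Ac as loading control.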

For `Cn1ncc(-c2ccnc(N[C@H]3CC[C@H](N)CC3)n2)c1CC1CC1` [A14, (1R, 4R)-N^1-(4-(5-(cyclopropylmethyl)-1-methyl-1H-pyrazol-4-yl)pyrimidin-2-yl)cyclohexane-1,4-diamine], the “concentration highly effective in inducing leukemia cell apoptosis” value (from here on “concentration highly effective”) [1] was no more than 160 nM, the “effect on hematopoiesis at 5–10 mg/kg” value (normal C57BL/6 mice; 5–10 mg/kg) was “no adverse effect on hematopoiesis” and the “effect on blood counts at doses above 10 mg/kg” value (normal C57BL/6 mice; doses above 10 mg/kg) was “transiently reduced the white blood cells (WBC) and platelet counts”.

With `Cn1ncc(-c2nc(N[C@H]3CC[C@H](n4cccn4)CC3)ncc2Cl)c1CC1CC1` [A64, N-((1R,4R)-4-(1H-pyrazol-1-yl)cyclohexyl)-5-chloro-4-(5-(cyclopropylmethyl)-1-methyl-1H-pyrazol-4-yl)pyrimidin-2-amine] the “CDK9 Kd (direct binding affinity)” value (CDK9) was “poorly”, the CKIα affinity (CKIα [2]) was “low CKIα affinity” and the “CDK7 Kd (direct binding affinity)” value (CDK7) was “moderately”. For the same compound, the p53 induction (p53 in RKO cells) was “only induces p53 at a high concentration”, the “affinity to CKIδ” value (CKIδ) was “high affinity” and the “affinity to CKIε” value (CKIε) was “high affinity”. The GSK3α/β affinity (GSK3α/β) was “high GSK3α/β affinity” and the leukemia cell apoptosis [3] was “but not by A64 or midostaurin”.

For `Cn1ncc(-c2nc(NC3CCC(NCc4cn[nH]c4)CC3)ncc2Cl)c1CC1CC1` [A75, (1R,4R)-N^1-((1H-pyrazol-4-yl)methyl)-N^4-(5-chloro-4-(5-(cyclopropylmethyl)-1-methyl-1H-pyrazol-4-yl)pyrimidin-2-yl)cyclohexane-1,4-diamine], the “concentration highly effective” value [1] was no more than 160 nM.

`Cn1ncc(-c2nc(NC3CCC(N)CC3)ncc2F)c1CC1CC1` [A86, (1R,4R)-N^1-(4-(5-(cyclopropylmethyl)-1-methyl-1H-pyrazol-4-yl)-5-fluoropyrimidin-2-yl)cyclohexane-1,4-diamine] was tested, and the “ex vivo apoptotic killing of cKit^HiCD11b^Low progenitors” value [4] was “superior to midostaurin”, the “concentration highly effective” value [1] was no more than 160 nM and the “leukemic cell counts (GFP+) in BM and peripheral blood” value ([5]; 16 hr post single oral dose) was 5%–10%. The “in vivo signaling in leukemic cells after single oral treatment” value ([5]; A51 20 mg/kg 3 and 6 hr, A86 10 mg/kg 5 hr, spleen AML cells WB) was “phospho-CTD inhibition with downregulation of MCL1 and activation of p53, DDR, and caspase 3”, the “Pol II CTD phosphorylation at Ser2 and Ser5” value [6] was “marked reduction” and the “inhibition of CDK13 in binding screen” value (CDK13) was “hardly any inhibition”. For the same compound, the “inhibition of CDK11a in binding screen” value (CDK11a) was “hardly any inhibition”, the “inhibition of CDK19 in binding screen” value (CDK19) was “hardly any inhibition” and the “CDK9 Kd (direct binding affinity)” value (CDK9) was “low nM Kd values”. For the same compound, the “inhibition of CDK9 (P-TEFb) in binding screen” value (CDK9; Figure S4B) was “high inhibition”, the “AML cell killing after short exposure” value [7] was “sufficient to induce significant AML cell killing” and the “CDK7 Kd (direct binding affinity)” value (CDK7) was “low nM Kd values”. The “inhibition of CDK7 (TFIIH) in binding screen” value (CDK7; Figure S4B) was “high inhibition”, the “inhibition of CDK8 in binding screen” value (CDK8) was “hardly any inhibition” and the “effect on mRNA expression (MYC, MDM2, Wnt targets)” value [8] was “marked reduction in mRNA expression of MYC and MDM2”. The “Pol II CTD phosphorylation at Ser2 and Ser5” value [9] was “marked reduction”, the “effect on DDR, p53, MDM2, MYC, MCL1 protein levels (WB)” value [10] was “abolished the expression of MYC, MDM2, and the anti-apoptotic oncogene MCL1” and the “Myc, Mdm2, and Mcl1 mRNA expression” value (Myc, Mdm2, Mcl1 mRNA) was “significant reduction of Myc, Mdm2, and Mcl1 mRNA expression”. The leukemia cell apoptosis [3] was “leukemia cell apoptosis”, the IC50 ([3]; read-out: IC50 of killing effect, all 5 patient samples) was 20 to 50 nM and the “inhibition of CDK11b in binding screen” value (CDK11b) was “hardly any inhibition”.

With `Cc1cccc2c1CN([C@H]1CCCC(=O)NC1=O)C2=O` [BTX161, (S)-3-(4-methyl-1-oxoisoindolin-2-yl)azepane-2,7-dione] the CKIα degradation (CKIα [11]) was “mediates degradation of CKIα better than lenalidomide”, the “effect on mRNA expression (MYC, MDM2, Wnt targets)” value [8] was “upregulated all the Wnt targets including MYC and did not affect MDM2 mRNA expression” and the “effect on DDR, p53, MDM2, MYC, MCL1 protein levels (WB)” value [10] was “activates DDR and p53, while stabilizing the p53 antagonist MDM2”. For the same compound, the “DDR, p53, MDM2 and caspase 3 activation” value [12] was “augmented p53 and MDM2 protein expression”.

`CN(C)C/C=C/C(=O)Nc1ccc(C(=O)Nc2cccc(Nc3ncc(Cl)c(-c4c[nH]c5ccccc45)n3)c2)cc1` [THZ1] was tested, and the “pSer2/5 CTD” value ([12]; MV4–11, 4 hr, single agent) was “reduced the pSer2/5 CTD” and the “DDR, p53, MDM2 and caspase 3 activation” value [12] was “little effect on DDR, p53, and caspase 3 activation”.

For `CO[C@@H]1[C@H](N(C)C(=O)c2ccccc2)C[C@H]2O[C@]1(C)n1c3ccccc3c3c4c(c5c6ccccc6n2c5c31)C(=O)NC4` [midostaurin, reference compound], the leukemia cell apoptosis [3] was “but not by A64 or midostaurin”.
